# In ChEMBL document CHEMBL1154279, “Cytotoxic compounds from the stems of Cinnamomum tenuifolium” (J Nat Prod, 2009):
# Active and inactive are the calls of the source. No cut-off for these calls is given here.
# What was measured:
# DU-145 [1] = test: Cell cycle arrest in human DU145 cells assessed as accumulation of cells at G2/M phase at 5 uM after 24 hrs using propidium iodide stain by flow cytometry; type: functional
# How it was run: (§1)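 DU145 cells treated with 1, 5, 10 or 100 µM for 24 or 72 h; vehicle 1% DMSO in water. Adherent and floating cells pooled, fixed in PBS-MeOH (1:2) at 4 °C for at least 18 h, then stained 30 min at room temperature in the dark with propidium iodide 50 µg/mL plus RNase A 50 µg/mL. Flow cytometry, excitation 488 nm, emission above 580 nm, doublets gated out. Sub-G1 region taken as DNA damage; at least three runs.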
# DU-145 [2] = test: Cell cycle arrest in human DU145 cells assessed as accumulation of cells at G1 phase at 10 uM after 72 hrs using propidium iodide stain by flow cytometry; type: functional; how it was run: as §1
# DU-145 [3] = test: Cell cycle arrest in human DU145 cells assessed as accumulation of cells at G1 phase at 1 uM after 24 hrs using propidium iodide stain by flow cytometry; type: functional; how it was run: as §1
# DU-145 [4] = test: Cell cycle arrest in human DU145 cells assessed as accumulation of cells at S phase at 10 uM after 72 hrs using propidium iodide stain by flow cytometry; type: functional; how it was run: as §1
# DU-145 [5] = test: Cell cycle arrest in human DU145 cells assessed as accumulation of cells at S phase at 1 uM after 72 hrs using propidium iodide stain by flow cytometry; type: functional; how it was run: as §1
# DU-145 [6] = test: Cell cycle arrest in human DU145 cells assessed as accumulation of cells at sub-G1 phase at 10 uM after 24 hrs using propidium iodide stain by flow cytometry; type: functional; how it was run: as §1
# DU-145 [7] = test: Cytotoxicity against human DU145 cells after 72 hrs by XTT assay; type: functional, cell-based; conditions: DU-145, 24 h, in the assay text read “after 24 hrs” for “after 72 hrs”
# DU-145 [8] = test: Cell cycle arrest in human DU145 cells assessed as accumulation of cells at sub-G1 phase at 5 uM after 72 hrs using propidium iodide stain by flow cytometry; type: functional; how it was run: as §1
# DU-145 [9] = test: Antiproliferative activity in human DU145 cells at 10 uM after 24 hrs by XTT assay in the presence of Ac-LEHD-CMK; type: functional, cell-based
# How it was run: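 DU145 cells pretreated 60 min with 50 µM Ac-DEVD-CMK or 50 µM Ac-LEHD-CMK, then exposed to 10 µM compound for 24 h (vehicle 1% DMSO in water). Proliferation read by XTT: labeling mixture added for 4 h at 37 °C, OD 450 nm (reference 650 nm) versus control wells; mean ± SE of three experiments.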
# DU-145 [10] = test: Cell cycle arrest in human DU145 cells assessed as accumulation of cells at G1 phase at 100 uM after 72 hrs using propidium iodide stain by flow cytometry; type: functional; how it was run: as §1
# DU-145 [11] = test: Induction of apoptosis in human DU145 cells assessed as caspase3 activation at 10 uM by ELISA; type: functional, cell-based
# How it was run: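 DU145 cells treated with 10 µM for 1, 3, 6, 12 and 24 h and lysed. Lysate (60 µg) incubated with Ac-DEVD-pNA or Ac-LEHD-pNA in PIPES buffer pH 7.2 at 37 °C for 1 h in the dark. pNA release read at 405 nm and expressed as percent change against untreated control.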
# DU-145 [12] = test: Cell cycle arrest in human DU145 cells assessed as accumulation of cells at S phase at 100 uM after 24 hrs using propidium iodide stain by flow cytometry; type: functional; how it was run: as §1
# DU-145 [13] = test: Cell cycle arrest in human DU145 cells assessed as accumulation of cells at G2/M phase at 5 uM after 72 hrs using propidium iodide stain by flow cytometry; type: functional; how it was run: as §1
# DU-145 [14] = test: Cytotoxicity against human DU145 cells at 100 uM after 72 hrs by Trypan blue dye exclusion test; type: functional, cell-based
# How it was run: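 DU145 cells (1 × 10^5 per 60 mm dish) treated the following day with 1–100 µM for 24, 48 and 72 h. Cells harvested, washed twice with PBS and stained with trypan blue; unstained viable cells counted by microscope with a hemocytometer. Mean ± SE.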
# DU-145 [15] = test: Cell cycle arrest in human DU145 cells assessed as accumulation of cells at sub-G1 phase at 100 uM after 24 hrs using propidium iodide stain by flow cytometry; type: functional; how it was run: as §1
# DU-145 [16] = test: Cell cycle arrest in human DU145 cells assessed as accumulation of cells at G1 phase at 5 uM after 24 hrs using propidium iodide stain by flow cytometry; type: functional; how it was run: as §1
# DU-145 [17] = test: Cell cycle arrest in human DU145 cells assessed as accumulation of cells at S phase at 100 uM after 72 hrs using propidium iodide stain by flow cytometry; type: functional; how it was run: as §1
# DU-145 [18] = test: Cell cycle arrest in human DU145 cells assessed as accumulation of cells at G2/M phase at 1 uM after 24 hrs using propidium iodide stain by flow cytometry; type: functional; how it was run: as §1
# DU-145 [19] = test: Cell cycle arrest in human DU145 cells assessed as accumulation of cells at G1 phase at 1 uM after 72 hrs using propidium iodide stain by flow cytometry; type: functional; how it was run: as §1
# DU-145 [20] = test: Cell cycle arrest in human DU145 cells assessed as accumulation of cells at S phase at 1 uM after 24 hrs using propidium iodide stain by flow cytometry; type: functional; how it was run: as §1
# DU-145 [21] = test: Cell cycle arrest in human DU145 cells assessed as accumulation of cells at sub-G1 phase at 100 uM after 72 hrs using propidium iodide stain by flow cytometry; type: functional; how it was run: as §1
# DU-145 [22] = test: Cell cycle arrest in human DU145 cells assessed as accumulation of cells at sub-G1 phase at 1 uM after 24 hrs using propidium iodide stain by flow cytometry; type: functional; how it was run: as §1
# DU-145 [23] = test: Cell cycle arrest in human DU145 cells assessed as accumulation of cells at sub-G1 phase at 1 uM after 72 hrs using propidium iodide stain by flow cytometry; type: functional; how it was run: as §1
# DU-145 [24] = test: Increase of intracellular hydrogen peroxide and or peroxide in human DU145 cells at 50 uM after 24 hrs by DCFH-DA assay relative to control; type: functional
# How it was run: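 DU145 cells (1 × 10^4 per well) treated with 1, 10 or 50 µM for 6–24 h, then loaded with 10 µM DCFH-DA in serum-free medium for 30 min at 37 °C in the dark. DCF fluorescence read by spectrofluorimeter (ex 495, em 530 nm) within 15 min; five experiments.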
# DU-145 [25] = test: Cell cycle arrest in human DU145 cells assessed as accumulation of cells at G2/M phase at 100 uM after 24 hrs using propidium iodide stain by flow cytometry; type: functional; how it was run: as §1
compound,measurement,setting,value
CCCCCCCCCCCCCCCCCCCCCCCC/C=C(/C(=O)OC)[C@@H](O)C(C)=O [SECOTENUIFOLIDE A],Activity,DU-145 [1],37.88%
same,Activity,DU-145 [2],48.3%
same,Activity,DU-145 [3],44.45%
same,Activity,DU-145 [4],3.62%
same,Activity,DU-145 [5],2.88%
same,Activity,DU-145 [6],19.72%
same,EC50,DU-145 [7],< 7 µM
same,IC50,DU-145 [7],5.2 µM
same,Activity,DU-145 [8],14.24%
same,Activity,DU-145 [9],inactive
same,Activity,DU-145 [10],28.57%
same,Activity,DU-145 [11],Active
same,Activity,DU-145 [12],10.04%
same,Activity,DU-145 [13],31.74%
same,Activity,DU-145 [14],Active
same,Activity,DU-145 [15],24.88%
same,Activity,DU-145 [16],34.96%
same,Activity,DU-145 [17],5.38%
same,Activity,DU-145 [18],43.3%
same,Activity,DU-145 [19],53.11%
same,Activity,DU-145 [20],3.31%
same,Activity,DU-145 [21],32.57%
same,Activity,DU-145 [22],6.56%
same,Activity,DU-145 [23],9.75%
same,fold change (FC),DU-145 [24],2.5
same,Activity,DU-145 [25],26.4%
